In article PMC3963287 (Bioorganic & medicinal chemistry letters, 2014):

Assays:
[1] = system: ACSL in bEND3 brain endothelial cells; assay: In situ [14C]-palmitate incorporation into extractable lipids of bEND3 cells; format: cell-based; settings: for Inhibition of [14C]-palmitate incorporation into extractable lipids: compounds at 15 μM, Figure 3A; for Potency ratio (rank order) for inhibition of [14C]-palmitate incorporation into extractable lipids: triacsin C at 1.5 μM, all other compounds at 15 μM
Outline: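 bEND3 brain endothelial cells incubated with [14C]-palmitate, with test compounds at 15 μM or the reference ACSL inhibitor at 1.5 μM. Radioactivity measured in extractable lipid (fmoles [14C]-palmitate/μg lipid), aqueous fraction and media; total recovery summed from lipid, aqueous and media. Compared to untreated controls by one-way ANOVA with Dunnett's t test; n = 3–9 independent experiments.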

[2] = system: leukocyte recruitment (rolling, adhesion, extravasation); assay: L-NAME induced leukocyte recruitment in post-capillary venules of the mesentery; format: in vivo; settings: 120 minutes; for Inhibition of leukocyte rolling, adhesion and extravasation: 5 or 50 μM compound 1, 50 μM compound 9
[3] = system: long chain fatty acyl-CoA synthetase (ACSL); assay: Inhibition of ACSL activity in solubilized brain endothelial bEND3 cells; format: biochemical
[4] = aqueous; no reference given; cited from earlier work
[5] = system: rotavirus; settings: cited from earlier work
[6] = system: leukocyte recruitment (rolling, adhesion, extravasation); settings: 5μM; cited from earlier work

**Q.** Which results are given for `CCC/C=C/C/C=C/CN(O)/N=N/c1ccc(C(=O)O)cc1` [Compound 7]?
**A.** Inhibition of [14C]-palmitate incorporation into extractable lipids [1]: significant inhibition; Potency ratio (rank order) for inhibition of [14C]-palmitate incorporation into extractable lipids [1]: triacsin C > 3 > 1 > 4 > 9 = 7 > 2

**Q.** What does the source list for `C=CCCCCCCCCCNO` [Compound 9]?
**A.** Inhibition of [14C]-palmitate incorporation into extractable lipids [1]: significant inhibition; Potency ratio (rank order) for inhibition of [14C]-palmitate incorporation into extractable lipids [1]: triacsin C > 3 > 1 > 4 > 9 = 7 > 2; Rolling, adhesion and extravasation rates / recruitment ([2]; 50 μM): about as effective as compound 1 at 5 μM; Inhibition of leukocyte rolling, adhesion and extravasation [2]: significantly inhibited rolling, adhesion, and extravasation

**Q.** With `CCC/C=C/C/C=C/C=C/CNN1CCCS1(=O)=O` [Compound 8] as the compound, how does the “Folds less active compared with compound 3” value [3] read?
**A.** > 30 folds

**Q.** With `CCCCCCCCCCCCCCCC(=O)SCCNC(=O)CCNC(=O)[C@H](O)C(C)(C)COP(=O)(O)OP(=O)(O)OC[C@H]1O[C@@H](n2cnc3c(N)ncnc32)[C@H](O)[C@@H]1OP(=O)(O)O` [palmitoyl CoA] as the compound, how does the Water solubility [4] read?
**A.** about 1.74 g/L

**Q.** Which “Potency relative to triacsin C in the ACSL assay” value [3] does the source give for `CCC/C=C/C/C=C/C=C/CNc1ccc(C(=O)O)cc1` [Compound 1] here?
**A.** one-tenth as potent as triacsin C

**Q.** And the “Inhibition of [14C]-palmitate incorporation into extractable lipids” value [1]?
**A.** significant inhibition

**Q.** And the “Potency ratio (rank order) for inhibition of [14C]-palmitate incorporation into extractable lipids” value [1]?
**A.** triacsin C > 3 > 1 > 4 > 9 = 7 > 2

**Q.** And the “Rolling, adhesion and extravasation rates / recruitment” value ([2]; 5 μM)?
**A.** inhibited the recruitment to about half the extent as at 50 μm

**Q.** What about the “Rolling, adhesion and extravasation rates / recruitment” value ([2]; 50 μM) of the same compound?
**A.** not different from each other nor were they different from vehicle alone

**Q.** And the “Inhibition of leukocyte rolling, adhesion and extravasation” value [2]?
**A.** significantly inhibited rolling, adhesion, and extravasation

**Q.** And the “Potency relative to triacsin C as inhibitor of rotavirus replication” value [5]?
**A.** at least twice as potent as triacsin C

**Q.** For `C=CCCCCCCCCCNc1ccc(C(=O)O)c(O)c1` [Compound 4], which “Inhibition of [14C]-palmitate incorporation into extractable lipids” value [1] is on record?
**A.** significant inhibition

**Q.** What about the “Potency ratio (rank order) for inhibition of [14C]-palmitate incorporation into extractable lipids” value [1] of the same compound?
**A.** triacsin C > 3 > 1 > 4 > 9 = 7 > 2

**Q.** Which “Inhibition of [14C]-palmitate incorporation into extractable lipids” value [1] does the source give for `C=CCCCCCCCCCNc1ccc(C(=O)O)cc1` [Compound 3] here?
**A.** significant inhibition

**Q.** And the “Potency ratio (rank order) for inhibition of [14C]-palmitate incorporation into extractable lipids” value [1]?
**A.** triacsin C > 3 > 1 > 4 > 9 = 7 > 2

**Q.** Which “Times more potent than compound 3” value [3] does the source give for `CCC/C=C/C/C=C/C=C/C=N/NN=O` [Triacsin C, reference compound] here?
**A.** about 10 times

**Q.** What about the “Potency ratio (rank order) for inhibition of [14C]-palmitate incorporation into extractable lipids” value [1] of the same compound?
**A.** triacsin C > 3 > 1 > 4 > 9 = 7 > 2

**Q.** What about the “Rolling, adhesion and extravasation rates / recruitment” value ([2]; 5 μM) of the same compound?
**A.** not different from each other nor were they different from vehicle alone

**Q.** And the “Neutrophil recruitment in a model of ischemia” value [6]?
**A.** virtually abolished neutrophil recruitment

**Q.** Which “Folds less active compared with compound 3” value [3] does the source give for `CCC/C=C/C/C=C/C=N/N1CCCS1(=O)=O` [Compound 2] here?
**A.** > 30 folds

**Q.** What about the “Potency ratio (rank order) for inhibition of [14C]-palmitate incorporation into extractable lipids” value [1] of the same compound?
**A.** triacsin C > 3 > 1 > 4 > 9 = 7 > 2
